Experimental data as given in ChEMBL document CHEMBL5523707, “Novel Inhibitory Site Revealed by XAP044 Mode of Action on the Metabotropic Glutamate 7 Receptor Venus Flytrap Domain” (J Med Chem, 2024).
Activity calls are given as the source filed them. No cut-off for these calls is given here.

How the values were obtained:
[1] = organism: Rattus norvegicus; test: Ratio of pEC50 for antagonist activity against LSP4-202-induced rat mGlu7 activation transfected in HEK293 cells co-transfected with chimeric Gqi9 assessed as decrease in LSP4-202 potency to pEC50 for LSP4-202-induced rat mGlu7 activation transfected in HEK293 cells co-transfected with chimeric Gqi9; format: cell-based
In short: (§1)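 IP-One HTRF IP1 read-out in HEK293 transiently expressing rat mGlu7 plus chimeric Gqα9, 24 h after electroporation. LSP4-2022 concentration-response was tested with derivatives at 30 or 100 µM. Gives pEC50, pEC50/pEC50 control ratio, and max as % of LSP4-2022 maximal effect over basal. Triplicates, n independent experiments; paired t-test.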

[2] = biological target: Metabotropic glutamate receptor 7 (Rattus norvegicus) (UniProt P35400); test: Antagonist activity against LSP4-202-induced rat mGlu7 activation transfected in HEK293 cells co-transfected with chimeric Gqi9 assessed as decrease in LSP4-202 potency by measuring LSP4-202 maximum efficacy at 30 to 100 uM incubated for 24 hrs by IP-one HTRF assay relative to control; format: functional, cell-based; conditions: filed as antagonist, dose 30-100 µM; in short: as §1
[3] = biological target: T1, Metabotropic glutamate receptor 7 (Rattus norvegicus, UniProt P35400); test: Antagonist activity against rat mGlu7 activation transfected in HEK293 cells co-transfected with chimeric Gqi9 incubated for 24 hrs in presence of LSP4-2022 by IP-one HTRF assay; format: functional, cell-based; conditions: read-out: IC50
In short: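 Inhibition curves were run with increasing inhibitor concentrations against IP1 production by 30 µM LSP4-2022. Rat mGlu7 was co-expressed with Gqα9 in HEK293 and assayed 24 h post-transfection with IP-One HTRF. IC50/pIC50 are means ± sem of independent experiments in triplicates. pIC50 compared to reference by unpaired t-test.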

[4] = biological target: Metabotropic glutamate receptor 7 (Rattus norvegicus) (UniProt P35400); test: Non-competitive antagonist activity against rat mGlu7 receptor assessed as decrease in L-AP4 effect at 1 to 100 uM; conditions: filed as antagonist, dose 1-100 µM
[5] = biological target: T1, Metabotropic glutamate receptor 7; test: Inhibition of [3H] -LY341495 binding to rat mGlu7 expressed in CHO cell membrane incubated for 30 mins in presence of LY341495 by liquid scintillation analysis; format: cell membranes
[6] = Antagonist activity against LSP4-202-induced rat mGlu7 S229A mutant assessed as decrease in LSP4-202 potency by measuring LSP4-202 pEC50
[7] = Antagonist activity against LSP4-202-induced rat mGlu7 K233A mutant assessed as decrease in LSP4-202 potency by measuring LSP4-202 pEC50
[8] = Antagonist activity at LSP4-202-induced rat mGlu7 K233S mutant assessed as decrease in LSP4-202 potency by measuring LSP4-202 pEC50
[9] = Antagonist activity against LSP4-202-induced rat mGlu7 K233D mutant assessed as decrease in LSP4-202 potency by measuring LSP4-202 pEC50
[10] = Antagonist activity against LSP4-202-induced rat mGlu7 S237A mutant assessed as decrease in LSP4-202 potency by measuring LSP4-202 pEC50
[11] = organism: Rattus norvegicus; test: Ratio of pEC50 for antagonist activity against LSP4-202-induced wild type rat mGlu7 assessed as decrease in LSP4-202 potency to pEC50 for LSP4-202-induced wild type rat mGlu7; conditions: filed as antagonist
[12] = organism: Rattus norvegicus; test: Ratio of pEC50 for antagonist activity against LSP4-202-induced rat mGlu7 S229A mutant assessed as decrease in LSP4-202 potency to pEC50 for LSP4-202-induced rat mGlu7 S229A mutant; conditions: filed as antagonist
[13] = organism: Rattus norvegicus; test: Ratio of pEC50 for antagonist activity against LSP4-202-induced rat mGlu7 K233A mutant assessed as decrease in LSP4-202 potency to pEC50 for LSP4-202-induced rat mGlu7 K233A mutant; conditions: filed as antagonist
[14] = organism: Rattus norvegicus; test: Ratio of pEC50 for antagonist activity against LSP4-202-induced rat mGlu7 K233S mutant assessed as decrease in LSP4-202 potency to pEC50 for LSP4-202-induced rat mGlu7 K233S mutant; conditions: filed as antagonist
[15] = organism: Rattus norvegicus; test: Ratio of pEC50 for antagonist activity at LSP4-202-induced rat mGlu7 K233D mutant assessed as decrease in LSP4-202 potency to pEC50 for LSP4-202-induced rat mGlu7 K233D mutant; conditions: filed as antagonist
[16] = organism: Rattus norvegicus; test: Ratio of pEC50 for antagonist activity against LSP4-202-induced rat mGlu7 S237A mutant assessed as decrease in LSP4-202 potency to pEC50 for LSP4-202-induced rat mGlu7 S237A mutant; conditions: filed as antagonist
[17] = organism: Rattus norvegicus; test: Ratio of pEC50 for antagonist activity against LSP4-202 induced wild type rat mGlu7 assessed as decrease in LSP4-202 potency by measuring LSP4-202 pEC50 at 1 uM to pEC50 for LSP4-202-induced wild type rat mGlu7
[18] = organism: Rattus norvegicus; test: Ratio of pEC50 for antagonist activity against LSP4-202 induced wild type rat mGlu7 assessed as decrease in LSP4-202 potency by measuring LSP4-202 pEC50 at 3 uM to pEC50 for LSP4-202-induced wild type rat mGlu7
[19] = organism: Rattus norvegicus; test: Ratio of pEC50 for antagonist activity against LSP4-202 induced wild type rat mGlu7 assessed as decrease in LSP4-202 potency by measuring LSP4-202 pEC50 at 10 uM to pEC50 for LSP4-202-induced wild type rat mGlu7
[20] = organism: Rattus norvegicus; test: Ratio of pEC50 for antagonist activity against LSP4-202 induced wild type rat mGlu7 assessed as decrease in LSP4-202 potency by measuring LSP4-202 pEC50 at 30 uM to pEC50 for LSP4-202-induced wild type rat mGlu7
[21] = Antagonist activity against LSP4-202-induced rat mGlu7 […] mutant assessed as decrease in LSP4-202 potency by measuring LSP4-202 pEC50 at 10 uM
[22] = Antagonist activity against LSP4-202-induced rat mGlu7 […] mutant assessed as decrease in LSP4-202 potency by measuring LSP4-202 pEC50 at 30 uM
[23] = Antagonist activity against LSP4-202-induced rat mGlu7 […] mutant assessed as decrease in LSP4-202 potency by measuring LSP4-202 pEC50 at 100 uM
[24] = organism: Rattus norvegicus; test: Ratio of pEC50 for antagonist activity against LSP4-202 induced rat mGlu7 S229A mutant assessed as decrease in LSP4-202 potency by measuring LSP4-202 pEC50 at 10 uM to pEC50 for LSP4-202-induced rat mGlu7 S229A mutant
[25] = organism: Rattus norvegicus; test: Ratio of pEC50 for antagonist activity against LSP4-202 induced rat mGlu7 S229A mutant assessed as decrease in LSP4-202 potency by measuring LSP4-202 pEC50 at 30 uM to pEC50 for LSP4-202-induced rat mGlu7 S229A mutant
[26] = organism: Rattus norvegicus; test: Ratio of pEC50 for antagonist activity against LSP4-202 induced rat mGlu7 S229A mutant assessed as decrease in LSP4-202 potency by measuring LSP4-202 pEC50 at 100 uM to pEC50 for LSP4-202-induced rat mGlu7 S229A mutant
[27] = biological target: T1, Metabotropic glutamate receptor 7; test: Inhibition of [3H] -LY341495 binding to rat mGlu7 expressed in CHO cell membrane incubated for 30 mins by liquid scintillation analysis
[28] = biological target: T1, Metabotropic glutamate receptor 7; test: Antagonist activity against LSP4-202-induced rat mGlu7 activation transfected in HEK293 cells co-transfected with chimeric Gqi9 assessed as decrease in LSP4-202 potency by measuring LSP4-202 pEC50 incubated for 24 hrs by IP-one HTRF assay; format: functional, cell-based; in short: as §1
[29] = biological target: Metabotropic glutamate receptor 4 (Rattus norvegicus, UniProt P31423); test: Agonist activity against wild type rat mGlu4; format: functional
[30] = biological target: Metabotropic glutamate receptor 4 (Rattus norvegicus, UniProt P31423, R60A); test: Agonist activity against rat mGlu4 R60A mutant
[31] = biological target: Metabotropic glutamate receptor 4 (Rattus norvegicus, UniProt P31423, K74A); test: Agonist activity against rat mGlu4 K74A mutant
[32] = biological target: Metabotropic glutamate receptor 4 (Rattus norvegicus, UniProt P31423, S160A); test: Agonist activity against rat mGlu4 S160A mutant
[33] = biological target: Metabotropic glutamate receptor 4 (Rattus norvegicus, UniProt P31423, S160D); test: Agonist activity against rat mGlu4 S160D mutant
[34] = biological target: Metabotropic glutamate receptor 4 (Rattus norvegicus, UniProt P31423, R258A); test: Agonist activity at rat mGlu4 R258A mutant
[35] = Agonist activity at rat mGlu4 R258Q/D262/R263 mutant
[36] = Agonist activity at rat mGlu4 loop beta-10-alpha7 region
[37] = biological target: T1, Metabotropic glutamate receptor 7; test: Agonist activity at wild type rat mGlu7; format: functional
In short: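 HEK293 cells were transiently transfected by electroporation with rat mGlu7 plasmid plus chimeric Gqα9 to couple to phospholipase C. They were grown in DMEM with 10% FBS on polyornithine-coated wells at 150 000 cells/well.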

[38] = biological target: Metabotropic glutamate receptor 7 (Rattus norvegicus, UniProt P35400, K60A); test: Agonist activity at rat mGlu7 K60A mutant
[39] = biological target: Metabotropic glutamate receptor 7 (Rattus norvegicus, UniProt P35400, K60A/S160A); test: Agonist activity at rat mGlu7 K60A/S160A mutant
[40] = biological target: Metabotropic glutamate receptor 7 (Rattus norvegicus, UniProt P35400, N74A); test: Agonist activity at rat mGlu7 N74A mutant
[41] = biological target: Metabotropic glutamate receptor 7 (Rattus norvegicus, UniProt P35400, N74K); test: Agonist activity at rat mGlu7 N74K mutant
[42] = biological target: Metabotropic glutamate receptor 7 (Rattus norvegicus, UniProt P35400, S160A); test: Agonist activity at rat mGlu7 S160A mutant
[43] = biological target: Metabotropic glutamate receptor 7 (Rattus norvegicus, UniProt P35400, Q258A); test: Agonist activity at rat mGlu7 Q258A mutant
[44] = Agonist activity at rat mGlu7 Q258R/D262/R263 mutant
[45] = Agonist activity at rat mGlu7 loop beta10-alpha7 region
[46] = Agonist activity at rat mGlu7 N74K/loop 4 region
[47] = Agonist activity at rat mGlu7 S229A mutant
[48] = Agonist activity at rat mGlu7 K233A mutant
[49] = Agonist activity at rat mGlu7 K233S mutant
[50] = Agonist activity at rat mGlu7 K233D mutant
[51] = Agonist activity at rat mGlu7 S237A mutant
[52] = Agonist activity at rat mGlu7 N288A mutant
[53] = Agonist activity at rat mGlu7 D314A mutant

T1 sequence (P35400 whole entry): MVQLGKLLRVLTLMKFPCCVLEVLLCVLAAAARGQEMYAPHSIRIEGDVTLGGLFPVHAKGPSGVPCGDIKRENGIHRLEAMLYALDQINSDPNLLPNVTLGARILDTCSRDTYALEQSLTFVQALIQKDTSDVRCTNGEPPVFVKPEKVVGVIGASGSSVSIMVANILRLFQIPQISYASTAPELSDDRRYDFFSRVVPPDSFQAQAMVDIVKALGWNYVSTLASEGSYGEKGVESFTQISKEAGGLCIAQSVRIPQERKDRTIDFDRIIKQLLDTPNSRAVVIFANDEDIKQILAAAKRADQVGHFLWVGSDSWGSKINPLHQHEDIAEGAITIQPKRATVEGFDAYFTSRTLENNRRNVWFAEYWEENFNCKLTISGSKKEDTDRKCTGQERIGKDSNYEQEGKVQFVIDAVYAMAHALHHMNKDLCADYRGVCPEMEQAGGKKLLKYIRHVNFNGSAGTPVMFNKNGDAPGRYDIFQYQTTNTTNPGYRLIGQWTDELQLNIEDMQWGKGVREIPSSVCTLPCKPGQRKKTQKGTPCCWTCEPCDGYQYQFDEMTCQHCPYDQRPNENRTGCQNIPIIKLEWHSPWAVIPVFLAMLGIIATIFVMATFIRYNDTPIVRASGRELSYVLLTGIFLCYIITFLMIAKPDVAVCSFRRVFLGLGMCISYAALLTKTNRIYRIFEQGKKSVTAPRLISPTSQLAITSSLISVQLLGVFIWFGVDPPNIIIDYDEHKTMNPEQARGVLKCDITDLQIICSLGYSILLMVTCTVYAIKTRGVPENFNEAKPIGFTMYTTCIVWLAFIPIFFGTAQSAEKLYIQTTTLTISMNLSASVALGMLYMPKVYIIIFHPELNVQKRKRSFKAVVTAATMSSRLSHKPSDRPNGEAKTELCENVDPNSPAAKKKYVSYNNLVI
Chain of Metabotropic glutamate receptor 7 (Rattus norvegicus) (P35400 whole entry): as above
Chain of Metabotropic glutamate receptor 7 (Rattus norvegicus, UniProt P35400, N74A) (P35400 35-915 N74A limits assumed): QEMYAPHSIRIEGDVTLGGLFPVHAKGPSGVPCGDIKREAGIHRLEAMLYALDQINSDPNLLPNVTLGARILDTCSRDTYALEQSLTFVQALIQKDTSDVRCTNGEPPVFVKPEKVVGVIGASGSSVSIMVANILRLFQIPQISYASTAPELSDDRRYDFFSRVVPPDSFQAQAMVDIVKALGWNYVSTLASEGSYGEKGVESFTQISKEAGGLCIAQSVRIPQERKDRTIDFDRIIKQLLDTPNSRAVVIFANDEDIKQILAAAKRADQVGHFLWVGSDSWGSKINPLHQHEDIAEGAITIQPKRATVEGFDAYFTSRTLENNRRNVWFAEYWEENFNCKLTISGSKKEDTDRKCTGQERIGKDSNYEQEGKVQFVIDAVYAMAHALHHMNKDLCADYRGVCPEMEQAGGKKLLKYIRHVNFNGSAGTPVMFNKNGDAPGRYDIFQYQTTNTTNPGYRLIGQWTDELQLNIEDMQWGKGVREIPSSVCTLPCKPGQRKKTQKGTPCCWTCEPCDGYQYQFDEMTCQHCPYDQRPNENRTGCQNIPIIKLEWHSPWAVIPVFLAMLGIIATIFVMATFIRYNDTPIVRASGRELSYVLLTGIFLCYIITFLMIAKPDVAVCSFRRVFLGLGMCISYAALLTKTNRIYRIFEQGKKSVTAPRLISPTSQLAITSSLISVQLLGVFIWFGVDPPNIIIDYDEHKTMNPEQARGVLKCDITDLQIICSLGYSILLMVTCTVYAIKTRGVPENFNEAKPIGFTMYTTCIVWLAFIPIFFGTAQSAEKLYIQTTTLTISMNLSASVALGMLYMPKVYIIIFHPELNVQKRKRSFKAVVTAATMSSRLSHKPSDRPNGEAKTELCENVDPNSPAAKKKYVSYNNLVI
Chain of Metabotropic glutamate receptor 7 (Rattus norvegicus, UniProt P35400, S160A) (P35400 35-915 S160A limits assumed): as the sequence (P35400 35-915 N74A limits assumed) above, with A40N, S126A counted along it
Chain of Metabotropic glutamate receptor 7 (Rattus norvegicus, UniProt P35400, N74K) (P35400 35-915 N74K limits assumed): as the sequence (P35400 35-915 N74A limits assumed) above, with A40K counted along it

O=c1c(Oc2ccc(I)cc2)coc2cc(O)ccc12
Ratio [1]: 0.82 | Emax [2]: 96.4% | IC50 [3]: 4.33 µM | Activity [4]: Active | IC50 [5]: 0.08 µM | pEC50 [6]: 4.99 | pEC50 [7]: 3.58 | pEC50 [8]: 4.25 | pEC50 [9]: 3.56 | pEC50 [10]: 3.7 | Ratio [11]: 0.83 | Ratio [12]: 1.02 | Ratio [13]: 0.88 | Ratio [14]: 0.88 | Ratio [15]: 0.93 | Ratio [16]: 0.78 | Ratio [17]: 0.96 | Ratio [18]: 0.94 | Ratio [19]: 0.91 | Ratio [20]: 0.83 | EC50 [21]: 25 µM | pEC50 [21]: 4.6 | EC50 [22]: 49.5 µM | pEC50 [22]: 4.32 | EC50 [23]: 10.9 µM | pEC50 [23]: 4.99 | Ratio [24]: 0.96 | Ratio [25]: 0.9 | Ratio [26]: 1

N[C@](CC1c2ccccc2Oc2ccccc21)(C(=O)O)[C@H]1C[C@@H]1C(=O)O
IC50 [27]: 0.19 µM

N[C@@H](CCP(=O)(O)C(O)c1ccc(OCC(=O)O)cc1)C(=O)O (stereo partly specified)
EC50 [28]: 19.5 µM | EC50 [29]: 0.833 µM | EC50 [30]: 9.07 µM | EC50 [31]: 0.024 µM | EC50 [32]: 26.2 µM | EC50 [33]: 18.5 µM | EC50 [34]: 4.91 µM | EC50 [35]: 7 µM | EC50 [36]: 3.68 µM | EC50 [37]: 21.2 µM | EC50 [38]: 178 µM | EC50 [39]: > 300 µM | EC50 [40]: 32 µM | EC50 [41]: 47 µM | EC50 [42]: > 300 µM | EC50 [43]: 18.2 µM | EC50 [44]: 13.9 µM | EC50 [45]: 2.18 µM | EC50 [46]: 2.56 µM | EC50 [47]: 14.5 µM | pEC50 [47]: 4.96 | EC50 [48]: 87.7 µM | pEC50 [48]: 4.06 | EC50 [49]: 40.9 µM | pEC50 [49]: 4.39 | EC50 [50]: 155 µM | pEC50 [50]: 3.83 | EC50 [51]: 18.3 µM | pEC50 [51]: 4.74 | EC50 [52]: 49.3 µM | EC50 [53]: > 1000 µM
